PKD1 inh: PKD1 (human) kinase inhibition. 200,000 compounds, 0.056% hits. inhibition, % (test concentration not listed). PKD1 kinase fluorescence polarization assay. Q15139. AID 797
L major viab: reduces viability of Leishmania major promastigotes; resazurin fluorescence viability; 200,000 compounds, 9% hits; inhibition, % at 10 µM;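 further: promastigotes grown with compound for 44 hours at 28 °C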
CHOP inh: blocks CHOP induction under ER stress | CHO-K1 CHOP-promoter luciferase, tunicamycin-induced, 15-18 h | inhibition, % at 10 µM | 220,000 compounds, 3.8% hits | AID 2732;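 active means compounds that reduced the stress-induced luciferase reporter signal by more than about 70% of percent inhibition, limit read from the data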
Wee1 degr inh: blocks degradation of human Wee1 kinase | P30291 | HeLa Luc-Wee1K328M stability, luciferase luminescence; 100% = proteasome inhibitor MG132 effect | reporter increase, % at 5 µM | 220,000 compounds, 1.2% hits | AID 1321;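 active means activation above the mean of all tested compounds plus 3 SD, set per screening run, cut at about 8.8% in these data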;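 further: cells exposed to compound for 20 h before luminescence read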
Arbovirus inh: blocks arbovirus infection; arbovirus infection cell-based antiviral screen; inhibition, % at 10 µM; 200,000 compounds, 0.37% hits; in the data active means inhibition above about 30%
Rad51 HR inh: blocks human Rad51 in homologous recombination; Q06609; hRad51 DNA strand exchange, fluorescence dequenching; inhibition, % at 10 µM; 200,000 compounds, 0.085% hits; AID 1385;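 active means inhibition above 40% at the single screening dose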
Target sequence (Q06609 whole entry, looked up): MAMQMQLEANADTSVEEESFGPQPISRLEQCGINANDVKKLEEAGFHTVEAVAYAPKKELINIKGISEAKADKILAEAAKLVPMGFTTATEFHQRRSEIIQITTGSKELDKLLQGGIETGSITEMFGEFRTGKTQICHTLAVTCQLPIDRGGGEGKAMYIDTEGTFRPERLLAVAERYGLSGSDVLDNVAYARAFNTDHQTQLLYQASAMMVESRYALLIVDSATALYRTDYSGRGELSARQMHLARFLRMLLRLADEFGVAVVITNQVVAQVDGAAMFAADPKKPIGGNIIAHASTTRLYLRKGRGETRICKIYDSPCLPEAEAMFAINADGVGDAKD
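Material: Human Rad51 nucleoprotein filaments preassembled on unlabelled ssDNA | Also added: Labelled 47-mer dsDNA for strand exchange | Dosing: Single dose, 10 µM final compound | Schedule: 30-min compound preincubation and 15-min exchange, both room temperature | Technique: Fluorescence dequenching at 485/520 nm | Measure: Percent inhibition relative to plate controls and blanks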
Large screens that a line does not name were inactive. Sampled rows, rich in hits. Any-hit rate of the full collection: about 12%. Unless noted, no stated cut-off is given here; in the data, active means inhibition above about 50%; inactive means the rest.

CC(CNCC1CCCO1)COc1ccccc1 (stereo unspecified)	L major viab 62
COC(=O)CCN1CCc2cc(N=Nc3ccc([N+](=O)[O-])cc3)ccc21	none (no result: PKD1 inh, L major viab, Arbovirus inh)
CC1CCN(c2nc(-c3cccnc3)nc3scc(-c4ccccc4)c23)CC1	none (no result: Rad51 HR inh)
COc1cc(/C=C\C(=O)NCc2ccc3c(c2)cc(C)n3C)cc(OC)c1OC	Wee1 degr inh 15
O=c1c2cc(NC(=S)NC3CCN(Cc4ccccc4)CC3)ccc2nc2n1CCCCC2	L major viab 54
Cc1ccc(NC(=O)NC2(C(=O)NCc3ccccc3)CCCCC2)cc1	none
CS(=O)(=O)N1CCC(Oc2ccccc2C(=O)N2CCNC(=O)C2)CC1	none
CCC(C#CCN1CCOCC1)(CC)OCCC#N	none
CN1CCN(Cn2cc(/C=C/C(=O)c3ccccc3)c3ccccc32)CC1	Wee1 degr inh 10
CN(C)CC(C)(C)CNC(=O)CC1C(=O)NCCN1Cc1ccc(-c2ccccc2)cc1 (stereo unspecified)	none
CN(C)c1oc(-c2ccccc2Cl)nc1P(=O)(c1ccccc1)c1ccccc1	L major viab 96.1
O=[N+]([O-])c1ccc2nc(-c3ccccc3)cc(-c3ccccc3)c2c1	none
O=C(/C=C\c1ccc2c(c1)OCO2)Nc1c2c(nn1-c1ccc(Cl)cc1)CSC2	L major viab 95 (no result: Rad51 HR inh)
COc1ccc(NC(=S)N(CCCN2CCCC2)Cc2ccco2)cc1	none
CSCCC(NS(=O)(=O)c1ccc(C)c(C(=O)O)c1)C(=O)O (stereo unspecified)	none
CSc1nc2cc3c(cc2n1C(=O)c1ccc(C)cc1)OCCO3	CHOP inh 90
Cc1c(C=O)c2ccccn2c1C(=O)c1ccccc1	CHOP inh 72
O=C(/C=C/c1ccccc1[N+](=O)[O-])N1CCN(C(=O)c2ccco2)CC1	none
CN(CCCC(=O)Nc1ccncc1)S(=O)(=O)c1ccc(Cl)cc1	L major viab 85.6 (no result: CHOP inh)
CCOc1ccc(N(C(=O)/C=C/C(=O)Nc2cc(C)on2)C(C(=O)NC2CCCC2)c2ccccc2C)cc1 (stereo unspecified)	L major viab 87
O=S(=O)(NCC(c1cccnc1)N1CCN(c2ccccc2F)CC1)c1cccs1 (stereo unspecified)	L major viab 78
CN(C)c1ccc(NC(=O)Cn2ncn3c(cc4ccccc43)c2=O)cc1	L major viab 58
Cc1cccn2cc(-c3ccc(S(=O)(=O)N4CCOCC4)cc3)nc12	CHOP inh 71
O=C(NC1CCCCC1)C(c1cccnc1)N(CCc1ccccc1)C(=O)Cc1cccs1 (stereo unspecified)	L major viab 95 (no result: Rad51 HR inh)
CCCC[n+]1ccn(C2=C([O-])c3ccccc3C(=O)/C2=N\S(=O)(=O)c2ccccc2)c1	none
O=C(NCC(c1cccnc1)N1CCOCC1)c1cccc(Cl)c1 (stereo unspecified)	none
Cc1cccc(NC(=O)c2ccccc2OCC(=O)N2CCCC2)c1C	none
CCO[C@@H]1OC(C(=O)N2CCN(Cc3ccc4c(c3)OCO4)CC2)=C[C@H](C2CCCCC2)[C@H]1CCCO	L major viab 67
O=C(NCc1cccnc1)/C(=C\c1ccc(-c2ccc(Br)cc2)o1)S(=O)(=O)c1ccccc1	L major viab 100, CHOP inh 106
O=C1S/C(=C\c2ccc(O)c([N+](=O)[O-])c2)C(=O)N1c1ccccc1Cl	none (no result: Rad51 HR inh)
Cc1cnc(NC(=O)c2c(O)c3cccc4c3n(c2=O)CCC4)s1	CHOP inh 76
C1CCC(C23CC4CC(CC(C4)C2)C3)NC1 (stereo unspecified)	none
Clc1nc(-c2ccccn2)nc2scc(-c3ccccc3)c12	L major viab 66
CCOC(=O)C1=C(C)NC(SCC(=O)Nc2cc(C)on2)=C(C#N)C1c1cccs1 (stereo unspecified)	L major viab 59.9
O=C(CCC1CCCN(C2C3CC4CC(C3)CC2C4)C1)NCc1ccc(F)c(F)c1 (stereo unspecified)	L major viab 56 (no result: Rad51 HR inh)
COc1ccc(-c2c(C#N)c(SCC(=O)Nc3ccccc3)nc3c2CCCC3)cc1	L major viab 92 (no result: CHOP inh, Arbovirus inh)
CCOC1OC(=O)C(Cl)=C1Nc1cc(C)ccc1C (stereo unspecified)	none
Cn1ncc2c(NCc3ccccc3)ncnc21	none
CCOc1ccc2[nH]c(=O)c(CN(CCO)C(c3nnnn3C3CCCCC3)C(C)C)cc2c1 (stereo unspecified)	L major viab 68.6
N#Cc1nc(Cc2cccc3ccccc23)oc1NCc1ccc(F)cc1	CHOP inh 71.2
CC(C)n1c2ccccc2c2nnc(SCC(=O)Nc3ccccc3C(=O)O)nc21	none
CCCCOC(=O)c1ccc(NC(=O)CSc2nncn2C)cc1	none (no result: CHOP inh)
Cc1ccc(Nc2nc(-c3c(C)nc4ncccn34)cs2)cc1	L major viab 60
CC(=O)NNS(=O)(=O)c1ccc(-c2cc(C(F)(F)F)n(C)n2)s1	none (no result: PKD1 inh, L major viab, Arbovirus inh, Rad51 HR inh)
CCCCN(CC(=O)NCCOC)C(=O)Cn1nnc2ccccc21	none (no result: Rad51 HR inh)
CCc1cccc(CC)c1N1C(=O)c2cc(N3CCOCC3)c([N+](=O)[O-])cc2C1=O	L major viab 84
CSCC(C)N1CCC(CO)(CCCc2ccccc2)CC1 (stereo unspecified)	L major viab 91
COc1ccc2nc3oc(C(=O)Nc4ccc(OC)c(OC)c4)cc3cc2c1	Wee1 degr inh 8.9
COc1cc(OC)c(/C=N/NC(=O)Cn2nc([N+](=O)[O-])cc2C)c(OC)c1	none (no result: PKD1 inh, L major viab, Arbovirus inh)
CN(C)CCn1c(=O)n(Cc2ccco2)c(=O)c2c3c(sc21)CCCCC3	L major viab 88
CC1=CC(C)(C)Nc2ccc(OC(=O)CN3C(=O)c4ccccc4C3=O)cc21	L major viab 101
Cc1ccc(N(Cc2ccc(C(=O)NCCSc3ccccn3)cc2)S(C)(=O)=O)cc1C	L major viab 68
Cc1cc2nc(C3CCCN(C(=S)Nc4ccccc4C)C3)[nH]c2cc1C (stereo unspecified)	none
CSc1ncccc1C(=O)N1CCCC(CCC(=O)NCc2ccc(F)c(F)c2)C1 (stereo unspecified)	none (no result: Rad51 HR inh)
Cc1ccc(NC(=O)c2ccc(NCCCN3CCC(C)CC3)c([N+](=O)[O-])c2)cc1F	L major viab 84
COC(=O)[C@H](CC(C)C)NC(=O)Nc1ccc(S(N)(=O)=O)cc1	none (no result: PKD1 inh, L major viab, Arbovirus inh)
O=C(CCSCc1ccccc1Cl)NC1CCCCC1	none
Cc1ccc(NC(=O)C(C)Sc2nc(=O)cc(N)n2-c2ccccc2)cc1 (stereo unspecified)	CHOP inh 73.3
O=C(C[n+]1ccccc1)N/N=C/c1ccc(F)cc1	none
CCCOc1ccccc1Cn1c(=O)oc2ccc(C)cc21	CHOP inh 81
CC1(C)Oc2ccc3ccc(=O)oc3c2-c2cnoc21	none
CCn1c(SCC(=O)N2c3ccccc3CCc3ccccc32)nc2c1c(=O)n(C)c(=O)n2C	L major viab 60 (no result: CHOP inh, Arbovirus inh)
FC(F)(F)c1nnc2c(Sc3ccc(Cl)cc3)nc3ccccc3n12	CHOP inh 71
Cc1ccc(C(=O)N/C(=C\c2cccs2)C(=O)NCc2cccnc2)cc1	Arbovirus inh 30.3
